Key:
[1] = target: T1, Cholecystokinin receptor type A (Rattus norvegicus, UniProt P30551); assay: Displacement of [125I]BH-CCK8 from CCK1 receptor in Sprague-Dawley rat pancreatic acinar cells
T1 sequence (P30551 whole entry): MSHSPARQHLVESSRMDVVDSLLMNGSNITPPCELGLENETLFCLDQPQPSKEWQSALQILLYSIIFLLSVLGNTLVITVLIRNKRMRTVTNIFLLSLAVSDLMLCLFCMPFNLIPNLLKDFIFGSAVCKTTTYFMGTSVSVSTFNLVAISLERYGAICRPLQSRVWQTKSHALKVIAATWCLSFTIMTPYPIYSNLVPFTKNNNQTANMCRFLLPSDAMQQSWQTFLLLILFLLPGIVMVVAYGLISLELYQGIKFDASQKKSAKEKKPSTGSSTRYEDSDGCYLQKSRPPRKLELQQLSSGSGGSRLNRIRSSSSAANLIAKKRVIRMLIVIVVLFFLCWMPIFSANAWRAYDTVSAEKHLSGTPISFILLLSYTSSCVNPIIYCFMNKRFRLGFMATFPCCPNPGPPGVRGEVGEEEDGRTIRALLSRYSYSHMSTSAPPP
Outline: (§1)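 Pancreatic acini were obtained by enzymatic digestion from male Sprague Dawley rats fasted 18–24 h with water allowed. Cells were incubated with 25 pM (final) [125I]BH-CCK-8 and competitors at 37 °C for 30 min with shaking. The reaction was stopped with ice-cold Hepes-Ringer (1% BSA, soybean trypsin inhibitor, pH 7.4), then centrifuged 5 min at 12,500g, and pellet radioactivity was measured.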

[2] = target: T2, Cholecystokinin receptor type A (Cavia porcellus) (UniProt Q63931); assay: Antagonist activity against CCK1 receptor in Hartley guinea pig gallbladder assessed as inhibition of CCK-8- stimulated contraction at 1 uM; format: functional
T2 sequence (whole entry): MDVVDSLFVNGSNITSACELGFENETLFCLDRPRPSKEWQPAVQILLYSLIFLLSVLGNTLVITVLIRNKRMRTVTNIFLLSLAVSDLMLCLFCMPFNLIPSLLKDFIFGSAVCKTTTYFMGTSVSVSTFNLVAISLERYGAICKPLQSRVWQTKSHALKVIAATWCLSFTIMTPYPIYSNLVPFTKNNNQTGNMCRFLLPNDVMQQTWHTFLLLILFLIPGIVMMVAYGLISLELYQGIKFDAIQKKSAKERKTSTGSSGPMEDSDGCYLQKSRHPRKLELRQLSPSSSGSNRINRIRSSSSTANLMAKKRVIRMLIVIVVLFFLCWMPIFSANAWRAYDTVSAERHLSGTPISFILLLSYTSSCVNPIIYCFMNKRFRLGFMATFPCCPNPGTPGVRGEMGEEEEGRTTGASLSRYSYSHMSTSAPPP
Outline: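 Circular smooth-muscle strips (about 3 × 15 mm) hung in organ baths of Krebs–Henseleit at 32 °C, gassed 95% O2–5% CO2, and equilibrated 60 min with washes every 15 min. Antagonist or vehicle was applied 5 min before a submaximal (70–80%) CCK-8 concentration. Isometric contraction was recorded and activity expressed as percent inhibition of agonist contraction.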

[3] = system: Gastrin/cholecystokinin type B receptor (Cavia porcellus); assay: Displacement of [125I]BH-CCK8 from CCK2 receptor in Hartley guinea pig cerebral cortex at 30 uM
[4] = target: T3, Cholecystokinin receptor type A (Rattus norvegicus) (UniProt P30551); assay: Displacement of [125I]BH-CCK8 from CCK1 receptor in Sprague-Dawley rat pancreatic acinar cells at 3 uM; outline: as §1
T3 sequence (whole entry): T1 sequence (P30551 whole entry)

[5] = target: T3, Cholecystokinin receptor type A (Rattus norvegicus); assay: Displacement of [125I]BH-CCK8 from CCK1 receptor in Sprague-Dawley rat pancreatic acinar cells at 10 uM; outline: as §1
[6] = system: Gastrin/cholecystokinin type B receptor (Cavia porcellus); assay: Displacement of [125I]BH-CCK8 from CCK2 receptor in Hartley guinea pig cerebral cortex at 10 uM
[7] = target: Gastrin/cholecystokinin type B receptor (Cavia porcellus, UniProt H0VZC5); assay: Displacement of [125I]BH-CCK8 from CCK2 receptor in Hartley guinea pig cerebral cortex
Gastrin/cholecystokinin type B receptor, sequence (H0VZC5 1-426): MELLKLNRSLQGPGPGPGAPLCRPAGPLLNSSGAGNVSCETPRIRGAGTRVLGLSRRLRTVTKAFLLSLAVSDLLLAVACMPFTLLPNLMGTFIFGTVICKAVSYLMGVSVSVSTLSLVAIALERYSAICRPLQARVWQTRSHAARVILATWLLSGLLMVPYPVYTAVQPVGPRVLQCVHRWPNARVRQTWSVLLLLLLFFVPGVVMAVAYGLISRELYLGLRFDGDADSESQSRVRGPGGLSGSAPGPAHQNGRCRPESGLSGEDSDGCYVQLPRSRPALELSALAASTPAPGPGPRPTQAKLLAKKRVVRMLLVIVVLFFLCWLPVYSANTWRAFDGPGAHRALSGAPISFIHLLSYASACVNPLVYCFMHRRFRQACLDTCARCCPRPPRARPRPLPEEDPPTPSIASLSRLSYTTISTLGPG

[8] = system: Gastrin/cholecystokinin type B receptor (Cavia porcellus); assay: Displacement of [125I]BH-CCK8 from CCK2 receptor in Hartley guinea pig cerebral cortex at 1 uM

Row | SMILES | IC50 [1] [nM] | Activity [6] [%] | other results
1 | CC(C)CC(NC(=O)c1ccccc1NC(=O)c1cc2ccccc2[nH]1)C(=O)O (racemic) | 83 |  | inhibition [2]: 100%
2 | O=C(O)CCNC(=O)c1ccccc1NC(=O)c1cc2ccccc2[nH]1 |  |  | Activity [3]: < 20%; Activity [4]: < 20%
3 | O=C(O)CCC(NC(=O)c1ccccc1NC(=O)c1cc2ccccc2[nH]1)C(=O)O (racemic) |  | < 20 | Activity [5]: < 20%
4 | CC(C)C[C@@H](NC(=O)c1ccccc1NC(=O)c1cc2ccccc2[nH]1)C(=O)O | 46 |  | IC50 [7]: 14700 nM
5 | O=C(Nc1ccccc1C(=O)NC(Cc1ccc(O)cc1)C(=O)O)c1cc2ccccc2[nH]1 (racemic) | 2070 |  | 
6 | O=C(O)CNC(=O)c1ccccc1NC(=O)c1cc2ccccc2[nH]1 | 5520 |  | 
7 | O=C(O)CC(Cc1ccccc1)NC(=O)c1ccccc1NC(=O)c1cc2ccccc2[nH]1 (racemic) |  |  | Activity [5]: 25%; IC50 [7]: 16900 nM
8 | CCOC(=O)C(Cc1ccccc1)NC(=O)c1ccccc1NC(=O)c1cc2ccccc2[nH]1 (racemic) |  |  | Activity [3]: < 20%; Activity [4]: 20%
9 | CCCCCN(CCCCC)C(=O)C(Cc1ccccc1)NC(=O)c1ccccc1NC(=O)c1cc2ccccc2[nH]1 (stereo unspecified) |  |  | Activity [3]: < 20%; Activity [4]: < 20%
10 | O=C(Nc1ccccc1C(=O)NC(Cc1ccc(OCc2ccccc2)cc1)C(=O)O)c1cc2ccccc2[nH]1 (racemic) | 1160 | < 20 | 
11 | O=C(Nc1ccccc1C(=O)NC(CO)Cc1ccccc1)c1cc2ccccc2[nH]1 (racemic) |  |  | Activity [4]: 32%
12 | CSCCC(NC(=O)c1ccccc1NC(=O)c1cc2ccccc2n1C)C(=O)O (racemic) | 92 | < 20 | 
13 | O=C(O)CCCNC(=O)c1ccccc1NC(=O)c1cc2ccccc2[nH]1 |  |  | Activity [3]: < 20%; Activity [4]: < 20%
14 | CSCC[C@@H](NC(=O)c1ccccc1NC(=O)c1cc2ccccc2[nH]1)C(=O)O | 27 |  | IC50 [7]: 11400 nM
15 | O=C(Nc1ccccc1C(=O)NC(Cc1c[nH]c2ccccc12)C(=O)O)c1cc2ccccc2[nH]1 (racemic) | 445 |  | 
16 | CC(C)C(NC(=O)c1ccccc1NC(=O)c1cc2ccccc2[nH]1)C(=O)O (racemic) | 288 |  | 
17 | CC(NC(=O)c1ccccc1NC(=O)c1cc2ccccc2[nH]1)C(=O)O (racemic) | 3240 | < 20 | 
18 | O=C(O)CC(NC(=O)c1ccccc1NC(=O)c1cc2ccccc2[nH]1)C(=O)O (racemic) |  |  | Activity [5]: < 20%; Activity [8]: < 20%
19 | CSCCC(NC(=O)c1ccccc1NC(=O)c1cc2ccccc2[nH]1)C(=O)O (stereo unspecified) | 52 | < 20 | inhibition [2]: 100%
20 | O=C(Nc1ccccc1C(=O)NCCc1c[nH]c2ccccc12)c1cc2ccccc2[nH]1 |  | < 20 | Activity [4]: < 20%
21 | CSCC[C@H](NC(=O)c1ccccc1NC(=O)c1cc2ccccc2[nH]1)C(=O)O | 2750 |  | Activity [3]: 31%

Second part, led by results:

Row | IC50 [1] [nM] | Activity [6] [%] | SMILES | other results
22 | 8530 | < 20 | NC(=O)C(Cc1ccccc1)NC(=O)c1ccccc1NC(=O)c1cc2ccccc2[nH]1 (racemic) | 
23 |  | < 20 | O=C(Nc1ccccc1C(=O)NCCc1ccccc1)c1cc2ccccc2[nH]1 | Activity [4]: < 20%
24 | 197 |  | O=C(Nc1ccccc1C(=O)NC(Cc1ccccc1)C(=O)O)c1cc2ccccc2[nH]1 (stereo unspecified) | IC50 [7]: 16400 nM
25 | 3150 | < 20 | CC(Cc1ccccc1)NC(=O)c1ccccc1NC(=O)c1cc2ccccc2[nH]1 (racemic) | 
